Bioassay records as filed in PubChem BioAssay.
NRP1-CendR mod – modulators of CendR peptide binding to NRP-1, primary screen, biochemical, fluorescence polarization, uHTS; AID 602438, 2012; 360,000 compounds, 0.85% hits; inhibition, % at 25 µM; FAM-RPARPAR peptide binding to NRP-1;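 active = inhibition or corrected inhibition above about 18%, plus a signal ratio from 0.5 to 1.5, limit read from the data, passing the limit was not always enough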
Target sequence (O14786 whole entry, looked up): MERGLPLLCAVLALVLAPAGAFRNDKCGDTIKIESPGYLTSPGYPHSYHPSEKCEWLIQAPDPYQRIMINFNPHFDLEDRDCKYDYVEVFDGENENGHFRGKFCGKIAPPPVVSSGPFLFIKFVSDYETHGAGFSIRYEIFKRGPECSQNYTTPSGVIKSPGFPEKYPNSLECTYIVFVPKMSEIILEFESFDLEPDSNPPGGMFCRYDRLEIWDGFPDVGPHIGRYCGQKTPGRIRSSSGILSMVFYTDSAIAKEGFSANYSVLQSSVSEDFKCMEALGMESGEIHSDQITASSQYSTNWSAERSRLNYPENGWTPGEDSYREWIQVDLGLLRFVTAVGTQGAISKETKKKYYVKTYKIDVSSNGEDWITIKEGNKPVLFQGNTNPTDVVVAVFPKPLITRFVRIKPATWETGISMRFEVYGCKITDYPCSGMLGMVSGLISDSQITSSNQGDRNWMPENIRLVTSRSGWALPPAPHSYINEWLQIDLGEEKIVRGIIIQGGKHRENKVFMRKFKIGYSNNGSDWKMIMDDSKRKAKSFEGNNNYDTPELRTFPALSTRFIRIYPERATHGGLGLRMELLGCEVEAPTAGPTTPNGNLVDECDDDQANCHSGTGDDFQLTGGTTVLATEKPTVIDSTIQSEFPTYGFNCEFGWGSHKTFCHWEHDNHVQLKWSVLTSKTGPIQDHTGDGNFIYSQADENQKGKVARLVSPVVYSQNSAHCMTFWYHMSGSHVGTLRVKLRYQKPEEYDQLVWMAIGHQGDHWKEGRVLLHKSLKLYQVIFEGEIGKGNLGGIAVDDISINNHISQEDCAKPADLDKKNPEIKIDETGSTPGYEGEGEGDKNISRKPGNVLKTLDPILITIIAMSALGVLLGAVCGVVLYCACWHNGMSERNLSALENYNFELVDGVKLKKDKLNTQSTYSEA
V-ATPase pH – regulators of yeast V-ATPase proton pumping, primary screen, pHLuorin cytosolic pH fluorescence; S. cerevisiae; response, % at 10 µM; 350,000 compounds, 0.37% hits; in the data active = response mostly above about 7.3%, no sharp cut-off; inactive = mostly below about 5.4%; also: actives read high
T cruzi repl – inhibitors of intracellular T. cruzi growth, primary screen, luminescence, NIH3T3 host cells; T. cruzi beta-gal in NIH3T3, 90 h; inhibition, % (test concentration not listed); 300,000 compounds, 1.4% hits; AID 1885, 2009;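 active = mean inhibition across valid replicates above about 55%, limit read from the data; inconclusive = mean below that limit but half or more replicates reach it; inactive = mean below it, under half of replicates reach it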;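 also: signal also drops with host cell toxicity which is not excluded here; higher percent means less beta-gal luminescence so fewer parasites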
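Assay system: NIH/3T3 host cells with β-galactosidase reporter T. cruzi; input: 5,000 host fibroblasts per well; compound: single 50 nL compound addition per well in DMSO; timing: ≥90 h infection period, 3 h prior cell attachment; measured by: GalScreen β-gal luminescence, detergent lysis, 60 min; evaluation: percent inhibition of parasite-derived β-gal signal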
AI-2 QS modul – Vibrio harveyi AI-2 quorum sensing modulators, primary screen, JMH597 strain, luminescence/OD600 ratio; activity change, % at 7.5 µM; AID 2094, 2009; 300,000 compounds, 0.4% hits; Vibrio harveyi JMH597 AI-2 luminescence/OD600 ratio, 9 h; stronger effect = lower value; strain lacks LuxN and CqsS sensors; 0 = neutral-control median; in the data active = activity change below about -75%, passing the limit was not always enough; inconclusive = no clear call, values can overlap the other calls;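 also: luminescence divided by OD600 gain over 9 h not by final OD600 alone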
HIF act – HIF pathway transcriptional activators, primary screen, cell-based, U2OS HRE-luciferase, luminescence; U2OS HRE-luciferase reporter; normalized: DMSO 0%, desferrioxamine 100%; activation, % at 7.5 µM (by protocol); 300,000 compounds, 0.32% hits; AID 1910, 2009;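 active = mean activation of at least 10% of the iron chelator positive control signal, with at least half of replicates also reaching 10%; inconclusive = mean and replicate majority disagree about reaching 10%; inactive = mean and most replicates under 10%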
Yeast superoxide – reduction of superoxide in aged yeast, primary screen, HTS; AID 2690, 2010; 330,000 compounds, 0.18% hits; superoxide response (% of plate mean), % at 10 µM; S. cerevisiae aged cells, superoxide DHE fluorescence; stronger effect = lower value;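 active = superoxide response under a set limit, about three screen SD below normal, cut at about 65% in these data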;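 also: yeast aged for seven days with compound at 30 °C before DHE staining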
Large screens that a line does not name were inactive. A selection: hits, their analogues and other compounds. The true share with any hit is near 3%.

Cc1ccc(C(=O)/C=C\C(=O)c2ccc(C)cc2)cc1	T cruzi repl 70.8
CC(C)c1cc(-c2cc(C(=O)NCc3ccccc3)on2)nc(NC2CCCC2)n1	T cruzi repl inconclusive, HIF act 18
CN(C)CCCNc1nc(-c2ccccc2)nc2ccccc12	none
COC(=O)c1cccc(NC(=S)NCc2ccc(F)cc2)c1	NRP1-CendR mod 46.0
O=C(O)c1cc(NC(=O)c2ccccc2F)cc(NC(=O)c2ccccc2F)c1	none (no result: AI-2 QS modul)
CCN(CC)CCNC(=O)c1cc2c(-c3ccc(Cl)cc3)nn(C)c2s1	none (no result: HIF act)
Cc1cc(NC(=O)Nc2ccc(C)c(C)c2)no1	none
O=C1OCCN1/N=C/c1ccc([N+](=O)[O-])o1	AI-2 QS modul inconclusive
CC(Sc1nc(N)cc(=O)[nH]1)C(=O)Nc1sc2c(c1C#N)CCCC2 (stereo unspecified)	none
O=C(COC(=O)c1ccc([N+](=O)[O-])o1)Nc1cccc(S(=O)(=O)N2CCCCC2)c1	none
Cc1ccc(Nc2nc(-c3ccncc3)cs2)cc1	T cruzi repl 70.0 (no result: Yeast superoxide)
O=C(Nc1ccccc1N1CCN(C(=O)c2ccc(Cl)cc2)CC1)c1ccc([N+](=O)[O-])o1	T cruzi repl 62.0
CC(OC(=O)c1cccc(S(=O)(=O)N2CCN(C)CC2)c1)C(=O)Nc1ccc(C(N)=O)cc1 (stereo unspecified)	none (no result: T cruzi repl, AI-2 QS modul, HIF act)
N=c1c(S(=O)(=O)c2ccc(Cl)cc2)cc2c(=O)n3ccccc3nc2n1CCN1CCOCC1	none
C/C(N)=C(/C#N)C(=O)CSc1cc(C)c2cc(C)cc(C)c2n1	T cruzi repl 62
Cc1cccc(OCCOC(=O)C2CCN(S(=O)(=O)c3cccs3)CC2)c1	none
Cc1cc2cc(CNC(=O)c3ccc(S(=O)(=O)N4CCCC4)cc3)ccc2n1C	NRP1-CendR mod 26
COc1ccc(-c2cc(-c3ccccc3)c(C#N)c(SCC(=O)Nc3ncc(C)s3)n2)cc1	T cruzi repl 56.2
COc1cccc(NC(=O)Nc2cc(C(=O)O)ccc2C)c1	none
CN1CCN(S(=O)(=O)c2cccc(C(=O)NC3CCCC3)c2)CC1	V-ATPase pH 22.6
CCOc1ccc(C(=O)C[n+]2cccc3cc(C)ccc32)cc1	T cruzi repl 68
Cc1cc(C(=O)Oc2ccccc2C(=O)O)c(C)o1	none
O=C(Nc1nc(-c2ccccn2)cs1)c1ccccc1-n1cnnn1	T cruzi repl 63, HIF act 52
CC(CC(=O)N1CCN(c2ccccc2F)CC1)c1ccccc1 (stereo unspecified)	none
CC(C)CC(COCc1ccc([N+](=O)[O-])cc1)N1CCN(C(=O)c2ccc(C(F)(F)F)cc2)CCC1=O (stereo unspecified)	NRP1-CendR mod 23
COc1cccc(NC(=O)Nc2ccc(C)c(Cl)c2)c1	T cruzi repl 60.7
COc1ccccc1NC(=O)Nc1nc2ccc(S(N)(=O)=O)cc2s1	none
COCCCN1C(=O)c2[nH]nc(-c3cc(C)cc(C)c3O)c2C1c1ccc(O)c(OC)c1 (stereo unspecified)	none
O=C(Nc1cccc(Cl)c1)Nc1cccc(C(=O)O)c1	HIF act 11.7
Cn1cccc1C(=O)N1CCN(c2cccc(C(F)(F)F)c2)CC1	none
CC1Sc2ccc(C(=O)N3CCCC(C(F)(F)F)C3)cc2NC1=O (stereo unspecified)	none
O=[N+]([O-])c1ccc(N2N=C(c3ccccc3)CC2c2ccccc2O)cc1 (stereo unspecified)	T cruzi repl 63
Cc1ccc2c(CN3CCN(Cc4ccccc4)CC3)cc(=O)oc2c1C	T cruzi repl 57
CCN(C(=O)COC(=O)c1c2c(nc3ccccc13)CCC2)c1c(N)n(Cc2ccccc2)c(=O)[nH]c1=O	none (no result: T cruzi repl, AI-2 QS modul, HIF act, Yeast superoxide)
CCN1CCN(CC(=O)N2CCCC(C(=O)c3ccc(Oc4ccccc4)cc3)C2)CC1 (stereo unspecified)	T cruzi repl 71.9
Cc1cccc(/C=N/NC(=O)c2c(-c3ccccc3)noc2C)c1O	HIF act 16
C=C(C)Cn1c(CCNC(=O)C(C)C)nc2ccccc21	HIF act inconclusive
COc1cccc(/C=N/NC(=O)CNC(=O)c2ccc3c(c2)OCCO3)c1O	none
Fc1ccc(COc2cccc(CNCc3ccncc3)c2)cc1	T cruzi repl 60.0
COC(=O)CN1C(=O)[C@H]2[C@@H](c3ccc(C)o3)N3C(=O)CN(CCO)C(=O)[C@@]3(Cc3ccccc3)[C@H]2C1=O	none
CO/N=C/CC(=O)c1cnc(-c2ccc(Cl)cc2)s1	NRP1-CendR mod 25.7
O=[N+]([O-])c1cc(Cl)c(O)c2ncccc12	AI-2 QS modul -88 (no result: Yeast superoxide)
O=C(NCCCN1CCOCC1)c1ccc2c(=O)n(-c3ccc(F)c(Cl)c3)c(=S)[nH]c2c1	NRP1-CendR mod 23.6
Cc1cccc(C2Nc3ccccc3C(=O)N2NC(=O)c2ccc([N+](=O)[O-])cc2)n1 (stereo unspecified)	none
Cc1cccn(Cc2c(F)cccc2Cl)c1=O	none
COC(=O)c1ccc(-c2nc(CN3CCN(Cc4cccc(C)c4)CC3)c(C)o2)cc1	T cruzi repl 57
Cc1cc(C)c(C(=O)C(C)OC(=O)Cn2cnc3c2c(=O)n(C)c(=O)n3C)cc1C (stereo unspecified)	none
O=C(CCn1cccc1)Nc1nccs1	none
Fc1ccc(NC(=S)Nc2cccc3ccccc23)cc1	NRP1-CendR mod 28
COc1ccc(CN2CCC(n3nccc3NC(=O)C3CC3)CC2)c(Cl)c1OC	none
O=C(c1cccs1)N1N=C(c2ccccc2)CC1c1ccccc1O (stereo unspecified)	T cruzi repl 57
Cc1ccc(Nc2ccccc2)cc1	none
O=C(O)C1CCCCC1C(=O)Nc1nc(-c2cccs2)cs1 (stereo unspecified)	none
CCN(CC)S(=O)(=O)c1ccc(N2CCCC2)c(NS(=O)(=O)c2ccccc2)c1	none
O=C(NCc1ccco1)c1ccc([N+](=O)[O-])o1	T cruzi repl 73.0, AI-2 QS modul -165.0
C=C1CCN([C@H](C(=O)O)C(C)C)S(=O)(=O)c2ccccc21	NRP1-CendR mod 35.9
Cc1ccc(-c2nc3ccccc3[nH]2)cc1NC(=O)c1sc2cc(Cl)ccc2c1Cl	T cruzi repl 60.4
O=C(Nc1ccc(N2CCN(C(=O)c3ccccc3)CC2)cc1)c1ccc([N+](=O)[O-])o1	none (no result: Yeast superoxide)
Cc1ccc(-n2nnnc2SCC(=O)c2cc(C)n(CC3CCCO3)c2C)cc1 (stereo unspecified)	T cruzi repl 58.4
O=C(NCCCN1CCOCC1)c1cc(-c2ccccc2)on1	HIF act 28
CCN(CC)CCNc1ncnc2c1sc1nc(N3CCCC3)c3c(c12)CC(C)(C)OC3	T cruzi repl 61
CCn1c2ccccc2c2cc(NC(=O)CNCC3CCCO3)ccc21 (stereo unspecified)	T cruzi repl 68.8
CCOc1ccc(-c2cc(N3C(=O)Nc4ccccc4N3O)on2)cc1	none
